Measurements reported in ChEMBL document CHEMBL5356993, “Novel pyrazolo[3,4-d]pyrimidine derivatives: design, synthesis, anticancer evaluation, VEGFR-2 inhibition, and antiangiogenic activity” (RSC Med Chem, 2023).

The compounds below were run on OVCAR-5 (assay: Antiproliferative activity against human OVCAR-5 cells assessed as cell growth inhibition at 10 uM incubated for 48 hrs by SRB assay relative to control). Conditions: read-out: GI.
Assay type: functional
Procedure, shortened: (§1)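 Cells plated in 96-well plates at […] cells/well and preincubated 24 h at 37 °C, 5% CO2. Time-zero plates were TCA-fixed. Compound was diluted in medium with 50 µg/mL gentamicin and cells exposed for 48 h. Adherent cells fixed with 10% final TCA; suspension cells with 16% final TCA. Plates stained with 0.4% SRB in 1% acetic acid, dye solubilized in 10 mM Trizma, absorbance read at 515 nm. Percent growth calculated against time-zero and control.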

Row | Structure (SMILES) | inhibition of growth at 10 µM
1 | Cc1nc2c(cnn2-c2ccccc2)c(=O)n1-c1ccc(N)cc1 | < 15%

The compounds below were run on NCI-H322M (assay: Antiproliferative activity against human NCI-H322M cells assessed as cell growth inhibition at 10 uM incubated for 48 hrs by SRB assay relative to control). Conditions: read-out: GI.
Assay type: functional

Row | Structure (SMILES) | inhibition of growth at 10 µM
2 | Cc1nc2c(cnn2-c2ccccc2)c(=O)n1-c1ccc(N)cc1 | < 15%

These compounds were tested on COLO 205 (assay: Antiproliferative activity against human COLO 205 cells assessed as cell growth inhibition at 10 uM incubated for 48 hrs by SRB assay relative to control). Conditions: read-out: GI.
Assay type: functional

Row | Structure (SMILES) | inhibition of growth at 10 µM
3 | Cc1nc2c(cnn2-c2ccccc2)c(=O)n1-c1ccc(N)cc1 | < 15%

These compounds were tested on HT-29 (assay: Antiproliferative activity against human HT-29 cells assessed as cell growth inhibition at 10 uM incubated for 48 hrs by SRB assay relative to control). Conditions: read-out: GI.
Assay type: functional
Procedure, shortened: as §1

Row | Structure (SMILES) | inhibition of growth at 10 µM
4 | Cc1nc2c(cnn2-c2ccccc2)c(=O)n1-c1ccc(N)cc1 | < 15%

Each compound was assayed on KM12 (assay: Antiproliferative activity against human KM12 cells assessed as cell growth inhibition at 10 uM incubated for 48 hrs by SRB assay relative to control). Conditions: read-out: GI.
Assay type: functional
Procedure, shortened: as §1

Row | Structure (SMILES) | inhibition of growth at 10 µM
5 | Cc1nc2c(cnn2-c2ccccc2)c(=O)n1-c1ccc(N)cc1 | < 15%

Each compound was assayed on SF-268 (assay: Antiproliferative activity against human SF-268 cells assessed as cell growth inhibition at 10 uM incubated for 48 hrs by SRB assay relative to control). Conditions: read-out: GI.
Assay type: functional

Row | Structure (SMILES) | inhibition of growth at 10 µM
6 | Cc1nc2c(cnn2-c2ccccc2)c(=O)n1-c1ccc(N)cc1 | 17.4%

These compounds were tested on SF-295 (assay: Antiproliferative activity against human SF-295 cells assessed as cell growth inhibition at 10 uM incubated for 48 hrs by SRB assay relative to control). Conditions: read-out: GI.
Assay type: functional
Procedure, shortened: as §1

Row | Structure (SMILES) | inhibition of growth at 10 µM
7 | Cc1nc2c(cnn2-c2ccccc2)c(=O)n1-c1ccc(N)cc1 | 27.1%

The compounds below were run on SNB-19 (assay: Antiproliferative activity against human SNB-19 cells assessed as cell growth inhibition at 10 uM incubated for 48 hrs by SRB assay relative to control). Conditions: read-out: GI.
Assay type: functional
Procedure, shortened: (§2)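 Cells pre-incubated 24 h at 37°C, 5% CO2, then exposed to compound (DMSO stock diluted in medium with 50 µg/mL gentamicin) for 48 h. Adherent cells fixed with cold TCA (final 10%, 60 min, 4°C); suspension cells fixed with 16% TCA final. Stained with 0.4% SRB in 1% acetic acid for 10 min, dye solubilized in 10 mM Trizma base, absorbance read at 515 nm. Growth calculated against time-zero and untreated control plates.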

Row | Structure (SMILES) | inhibition of growth at 10 µM
8 | Cc1nc2c(cnn2-c2ccccc2)c(=O)n1-c1ccc(N)cc1 | < 15%

Each compound was assayed on SNB-75 (assay: Antiproliferative activity against human SNB-75 cells assessed as cell growth inhibition at 10 uM incubated for 48 hrs by SRB assay relative to control). Conditions: read-out: GI.
Assay type: functional
Procedure, shortened: as §2

Row | Structure (SMILES) | inhibition of growth at 10 µM
9 | Cc1nc2c(cnn2-c2ccccc2)c(=O)n1-c1ccc(N)cc1 | 28.1%

What follows are compounds tested on U-251 (assay: Antiproliferative activity against human U-251 cells assessed as cell growth inhibition at 10 uM incubated for 48 hrs by SRB assay relative to control). Conditions: read-out: GI.
Assay type: functional
Procedure, shortened: as §2

Row | Structure (SMILES) | inhibition of growth at 10 µM
10 | Cc1nc2c(cnn2-c2ccccc2)c(=O)n1-c1ccc(N)cc1 | < 15%

These compounds were tested on Malme-3M (assay: Antiproliferative activity against human Malme-3M cells assessed as cell growth inhibition at 10 uM incubated for 48 hrs by SRB assay relative to control). Conditions: read-out: GI.
Assay type: functional

Row | Structure (SMILES) | inhibition of growth at 10 µM
11 | Cc1nc2c(cnn2-c2ccccc2)c(=O)n1-c1ccc(N)cc1 | 17.8%

What follows are compounds tested on SK-MEL-2 (assay: Antiproliferative activity against human SK-MEL-2 cells assessed as cell growth inhibition at 10 uM incubated for 48 hrs by SRB assay relative to control). Conditions: read-out: GI.
Assay type: functional
Procedure, shortened: as §1

Row | Structure (SMILES) | inhibition of growth at 10 µM
12 | Cc1nc2c(cnn2-c2ccccc2)c(=O)n1-c1ccc(N)cc1 | 17.8%

What follows are compounds tested on SK-MEL-28 (assay: Antiproliferative activity against human SK-MEL-28 cells assessed as cell growth inhibition at 10 uM incubated for 48 hrs by SRB assay relative to control). Conditions: read-out: GI.
Assay type: functional
Procedure, shortened: as §1

Row | Structure (SMILES) | inhibition of growth at 10 µM
13 | Cc1nc2c(cnn2-c2ccccc2)c(=O)n1-c1ccc(N)cc1 | < 15%

The compounds below were run on UACC-257 (assay: Antiproliferative activity against human UACC-257 cells assessed as cell growth inhibition at 10 uM incubated for 48 hrs by SRB assay relative to control). Conditions: read-out: GI.
Assay type: functional
Procedure, shortened: as §2

Row | Structure (SMILES) | inhibition of growth at 10 µM
14 | Cc1nc2c(cnn2-c2ccccc2)c(=O)n1-c1ccc(N)cc1 | 34.3%

These compounds were tested on IGROV-1 (assay: Antiproliferative activity against human IGROV-1 cells assessed as cell growth inhibition at 10 uM incubated for 48 hrs by SRB assay relative to control). Conditions: read-out: GI.
Assay type: functional

Row | Structure (SMILES) | inhibition of growth at 10 µM
15 | Cc1nc2c(cnn2-c2ccccc2)c(=O)n1-c1ccc(N)cc1 | 15%

These compounds were tested on OVCAR-3 (assay: Antiproliferative activity against human OVCAR-3 cells assessed as cell growth inhibition at 10 uM incubated for 48 hrs by SRB assay relative to control). Conditions: read-out: GI.
Assay type: functional
Procedure, shortened: as §1

Row | Structure (SMILES) | inhibition of growth at 10 µM
16 | Cc1nc2c(cnn2-c2ccccc2)c(=O)n1-c1ccc(N)cc1 | < 15%

These compounds were tested on OVCAR-8 (assay: Antiproliferative activity against human OVCAR-8 cells assessed as cell growth inhibition at 10 uM incubated for 48 hrs by SRB assay relative to control). Conditions: read-out: GI.
Assay type: functional

Row | Structure (SMILES) | inhibition of growth at 10 µM
17 | Cc1nc2c(cnn2-c2ccccc2)c(=O)n1-c1ccc(N)cc1 | < 15%

These compounds were tested on NCI/ADR-RES (assay: Antiproliferative activity against human NCI-ADR-RES cells assessed as cell growth inhibition at 10 uM incubated for 48 hrs by SRB assay relative to control). Conditions: read-out: GI.
Assay type: functional

Row | Structure (SMILES) | inhibition of growth at 10 µM
18 | Cc1nc2c(cnn2-c2ccccc2)c(=O)n1-c1ccc(N)cc1 | < 15%

The compounds below were run on SK-OV-3 (assay: Antiproliferative activity against human SK-OV-3 cells assessed as cell growth inhibition at 10 uM incubated for 48 hrs by SRB assay relative to control). Conditions: read-out: GI.
Assay type: functional
Procedure, shortened: as §1

Row | Structure (SMILES) | inhibition of growth at 10 µM
19 | Cc1nc2c(cnn2-c2ccccc2)c(=O)n1-c1ccc(N)cc1 | < 15%

The compounds below were run on ACHN (assay: Antiproliferative activity against human ACHN cells assessed as cell growth inhibition at 10 uM incubated for 48 hrs by SRB assay relative to control). Conditions: read-out: GI.
Assay type: functional

Row | Structure (SMILES) | inhibition of growth at 10 µM
20 | Cc1nc2c(cnn2-c2ccccc2)c(=O)n1-c1ccc(N)cc1 | 27.1%

Each compound was assayed on CAKI-1 (assay: Antiproliferative activity against human CAKI-1 cells assessed as cell growth inhibition at 10 uM incubated for 48 hrs by SRB assay relative to control). Conditions: read-out: GI.
Assay type: functional

Row | Structure (SMILES) | inhibition of growth at 10 µM
21 | Cc1nc2c(cnn2-c2ccccc2)c(=O)n1-c1ccc(N)cc1 | 31.7%

What follows are compounds tested on RXF 393 (assay: Antiproliferative activity against human RXF 393 cells assessed as cell growth inhibition at 10 uM incubated for 48 hrs by SRB assay relative to control). Conditions: read-out: GI.
Assay type: functional
Procedure, shortened: as §1

Row | Structure (SMILES) | inhibition of growth at 10 µM
22 | Cc1nc2c(cnn2-c2ccccc2)c(=O)n1-c1ccc(N)cc1 | < 15%

These compounds were tested on SN12C (assay: Antiproliferative activity against human SN12C cells assessed as cell growth inhibition at 10 uM incubated for 48 hrs by SRB assay relative to control). Conditions: read-out: GI.
Assay type: functional

Row | Structure (SMILES) | inhibition of growth at 10 µM
23 | Cc1nc2c(cnn2-c2ccccc2)c(=O)n1-c1ccc(N)cc1 | 21.1%

Each compound was assayed on PC-3 (assay: Antiproliferative activity against human PC-3 cells assessed as cell growth inhibition at 10 uM incubated for 48 hrs by SRB assay relative to control). Conditions: read-out: GI.
Assay type: functional

Row | Structure (SMILES) | inhibition of growth at 10 µM
24 | Cc1nc2c(cnn2-c2ccccc2)c(=O)n1-c1ccc(N)cc1 | 18%

Each compound was assayed on DU-145 (assay: Antiproliferative activity against human DU-145 cells assessed as cell growth inhibition at 10 uM incubated for 48 hrs by SRB assay relative to control). Conditions: read-out: GI.
Assay type: functional

Row | Structure (SMILES) | inhibition of growth at 10 µM
25 | Cc1nc2c(cnn2-c2ccccc2)c(=O)n1-c1ccc(N)cc1 | 17.3%

These compounds were tested on MCF7 (assay: Antiproliferative activity against human MCF7 cells assessed as cell growth inhibition at 10 uM incubated for 48 hrs by SRB assay relative to control). Conditions: read-out: GI.
Assay type: functional

Row | Structure (SMILES) | inhibition of growth at 10 µM
26 | Cc1nc2c(cnn2-c2ccccc2)c(=O)n1-c1ccc(N)cc1 | 37.6%

The compounds below were run on Hs-578T (assay: Antiproliferative activity against human Hs-578T cells assessed as cell growth inhibition at 10 uM incubated for 48 hrs by SRB assay relative to control). Conditions: read-out: GI.
Assay type: functional
Procedure, shortened: as §1

Row | Structure (SMILES) | inhibition of growth at 10 µM
27 | Cc1nc2c(cnn2-c2ccccc2)c(=O)n1-c1ccc(N)cc1 | 21.4%

The compounds below were run on BT-549 (assay: Antiproliferative activity against human BT-549 cells assessed as cell growth inhibition at 10 uM incubated for 48 hrs by SRB assay relative to control). Conditions: read-out: GI.
Assay type: functional

Row | Structure (SMILES) | inhibition of growth at 10 µM
28 | Cc1nc2c(cnn2-c2ccccc2)c(=O)n1-c1ccc(N)cc1 | 31.2%

What follows are compounds tested on MDA-MB-468 (assay: Antiproliferative activity against human MDA-MB-468 cells assessed as cell growth inhibition at 10 uM incubated for 48 hrs by SRB assay relative to control). Conditions: read-out: GI.
Assay type: functional

Row | Structure (SMILES) | inhibition of growth at 10 µM
29 | Cc1nc2c(cnn2-c2ccccc2)c(=O)n1-c1ccc(N)cc1 | 62.4%

What follows are compounds tested on NCI-H226 (assay: Antiproliferative activity against human NCI-H226 cells assessed as cell growth inhibition at 10 uM incubated for 48 hrs by SRB assay relative to control). Conditions: read-out: GI.
Assay type: functional
Procedure, shortened: as §1

Row | Structure (SMILES) | inhibition of growth at 10 µM
30 | Cc1nc2c(cnn2-c2ccccc2)c(=O)n1-c1ccc(N)cc1 | 18%

Each compound was assayed on HOP-92 (assay: Antiproliferative activity against human HOP-92 cells assessed as cell growth inhibition at 10 uM incubated for 48 hrs by SRB assay relative to control). Conditions: read-out: GI.
Assay type: functional
Procedure, shortened: as §1

Row | Structure (SMILES) | inhibition of growth at 10 µM
31 | Cc1nc2c(cnn2-c2ccccc2)c(=O)n1-c1ccc(N)cc1 | < 15%

Each compound was assayed on A549 (assay: Antiproliferative activity against human A549 cells assessed as cell growth inhibition at 10 uM incubated for 48 hrs by SRB assay relative to control). Conditions: read-out: GI.
Assay type: functional

Row | Structure (SMILES) | inhibition of growth at 10 µM
32 | Cc1nc2c(cnn2-c2ccccc2)c(=O)n1-c1ccc(N)cc1 | < 15%

The compounds below were run on RPMI-8226 (assay: Antiproliferative activity against human RPMI-8226 cells assessed as cell growth inhibition at 10 uM incubated for 48 hrs by SRB assay relative to control). Conditions: read-out: GI.
Assay type: functional

Row | Structure (SMILES) | inhibition of growth at 10 µM
33 | Cc1nc2c(cnn2-c2ccccc2)c(=O)n1-c1ccc(N)cc1 | 48.2%

These compounds were tested on MOLT-4 (assay: Antiproliferative activity against human MOLT-4 cells assessed as cell growth inhibition at 10 uM incubated for 48 hrs by SRB assay relative to control). Conditions: read-out: GI.
Assay type: functional

Row | Structure (SMILES) | inhibition of growth at 10 µM
34 | Cc1nc2c(cnn2-c2ccccc2)c(=O)n1-c1ccc(N)cc1 | < 15%
